Series [1] concerns Staphylococcus aureus. In words: Antimicrobial activity against Staphylococcus aureus MTCCB 737 at 100 ug/mL after 16 to 20 hrs by disk diffusion method. Type of series: functional. To be noted: read-out: DIZ. The method in brief:
(§1)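 Nutrient agar disc diffusion with compounds at 100 µg/mL and DMSO as blank. Plates were incubated 16–20 h at 37 °C, then inhibition zone diameter was measured. Zones of 12 mm or less were scored resistant, 13–17 mm moderate, and 18 mm or more maximum inhibition.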
(In general: Agar diffusion results depend on both activity and mobility in agar.)

Series [2] has as its system Staphylococcus epidermidis. In words: Antimicrobial activity against Staphylococcus epidermidis MTCCB 1824 at 100 ug/mL after 16 to 20 hrs by disk diffusion method. Type of series: functional. To be noted: read-out: DIZ. The procedure, abridged: as §1
The test system of series [3] is Escherichia coli. In words: Antimicrobial activity against Escherichia coli MTCCB 1652 at 100 ug/mL after 16 to 20 hrs by disk diffusion method. The series is classed as functional. To be noted: read-out: DIZ. The method in brief: as §1
Series [4] deals with Pseudomonas aeruginosa. In words: Antimicrobial activity against Pseudomonas aeruginosa ATCC 27853 at 100 ug/mL after 16 to 20 hrs by disk diffusion method. Type of series: functional. As to conditions: read-out: DIZ. The procedure, abridged: as §1
For series [5], the system named is Staphylococcus aureus. In words: Antimicrobial activity against Staphylococcus aureus MTCCB 737 after 24 hrs by tube dilution technique. Type of series: functional. To be noted: MTCCB 737, 24 h. The procedure, abridged: (§2)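 Tube dilution in nutrient broth at 3.12, 6.25, 12.5, 25 and 50 µg/mL. Each tube received 100 µL of standardized bacterial suspension (10^7 cell/mL). Tubes were incubated at 37 °C for 24 h. MIC was the lowest concentration that maintained or reduced inoculum viability.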

Series [6] deals with Staphylococcus epidermidis. In words: Antimicrobial activity against Staphylococcus epidermidis MTCCB 1824 after 24 hrs by tube dilution technique. To be noted: MTCCB 1824, 24 h. Type of series: functional. The procedure, abridged:
as §2

Series [7] relates to Escherichia coli. In words: Antimicrobial activity against Escherichia coli MTCCB 1652 after 24 hrs by tube dilution technique. The series is classed as functional. To be noted: MTCCB 1652, 24 h. The procedure, abridged: as §2
Series [8] has as its system Pseudomonas aeruginosa. In words: Antimicrobial activity against Pseudomonas aeruginosa ATCC 27853 after 24 hrs by tube dilution technique. The series is classed as functional. To be noted: ATCC 27853, 24 h. The method in brief: as §2
Another series relates to Artemia salina. In words: (§3) Toxicity against Artemia salina larvae after 24 hrs. As to conditions: in vivo, 24 h. Type of series: organism-based. The method in brief:
(§4)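 Brine shrimp lethality test. Artemia salina eggs were hatched 48 h at 37 °C in filtered sea salt solution (38 g/L) with constant oxygen to give nauplii. Stock was 10 mg compound in 2 mL DMSO, diluted to 80, 40, 20, 10 and 5 µg/mL in triplicate vials, about 10 nauplii each, with a DMSO control. LC50 is the mean of three values.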

The test system of series [9] is Staphylococcus aureus. In words: Antimicrobial activity against Staphylococcus aureus MTCCB 737 at 30 ug/mL after 16 to 20 hrs by disk diffusion method. Type of series: functional. To be noted: read-out: DIZ. The procedure, abridged:
(§5)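 Nutrient agar disc diffusion with the reference drug tetracycline at 30 µg/mL and DMSO as blank. Plates were incubated 16–20 h at 37 °C, then inhibition zone diameter was measured. Zones of 12 mm or less were scored resistant, 13–17 mm moderate, and 18 mm or more maximum inhibition.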

Series [10] concerns Staphylococcus epidermidis. In words: Antimicrobial activity against Staphylococcus epidermidis MTCCB 1824 at 30 ug/mL after 16 to 20 hrs by disk diffusion method. The series is classed as functional. To be noted: read-out: DIZ. The method in brief:
as §5

Series [11] concerns Escherichia coli. In words: Antimicrobial activity against Escherichia coli MTCCB 1652 at 30 ug/mL after 16 to 20 hrs by disk diffusion method. Type of series: functional. To be noted: read-out: DIZ. The method in brief: as §5
Series [12] concerns Pseudomonas aeruginosa. In words: Antimicrobial activity against Pseudomonas aeruginosa ATCC 27853 at 30 ug/mL after 16 to 20 hrs by disk diffusion method. The series is classed as functional. As to conditions: read-out: DIZ. The method in brief:
as §5

Series [13] relates to Pseudomonas aeruginosa. In words: Antimicrobial activity against Pseudomonas aeruginosa ATCC 27853.
A short description of series [14]: as §3. As to conditions: in vivo. Type of series: organism-based. The procedure, abridged:
as §4

≈ marks a conversion by molar mass, not a printed value.

For orientation: MIC means the smallest concentration in the dilution series that meets the test's criterion for growth inhibition. Low values mean inhibition by little substance, high ones a need for much substance. A word on the LC50: it is the concentration lethal to half of the exposed cells or organisms. A higher LC50 goes with lower toxicity.

As for `Cc1nnc(NN)n(N)c1=O`, the zone of inhibition at 100 µg/mL in the series with Staphylococcus aureus [1] was 17 mm; in [2], 15 mm; with Escherichia coli [3], 15 mm; in the series with Pseudomonas aeruginosa [4], 15 mm. Further, the minimal inhibitory concentration (MIC) stood at 50 µg/mL (≈ 320 µM) in the series with Staphylococcus aureus [5], 50 µg/mL (≈ 320 µM) in series [6], 25 µg/mL (≈ 160 µM) with Escherichia coli [7] and 50 µg/mL (≈ 320 µM) against Pseudomonas aeruginosa [8].

In turn, BLEOMYCIN returned an LC50 in the series on Artemia salina of 0.41 µg/mL.

Turning to `CN(C)[C@@H]1C(O)=C(C(N)=O)C(=O)[C@@]2(O)C(O)=C3C(=O)c4c(O)cccc4[C@@](C)(O)[C@H]3C[C@@H]12` [TETRACYCLINE], the MIC (with Staphylococcus aureus [5]; in series [6]; in the series with Escherichia coli [7]; against Pseudomonas aeruginosa [8]) was 6.25 µg/mL (≈ 14.1 µM) in each case. Also, the zone of inhibition at 30 µg/mL came out at 30 mm in the series with Staphylococcus aureus [9], 25 mm in series [10], 28 mm in the series on Escherichia coli [11] and 29 mm in the series with Pseudomonas aeruginosa [12]. In the series with Pseudomonas aeruginosa [13], this molecule returned a diameter of the inhibition zone (DIZ) of 29 mm.

As to `Cc1nnc(N)n(N)c1=O`, the zone of inhibition at 100 µg/mL in the series on Staphylococcus aureus [1] was 16 mm; in [2], 15 mm; in the series with Escherichia coli [3], 14 mm; in the series with Pseudomonas aeruginosa [4] it was 13 mm. Further, the MIC in the series with Staphylococcus aureus [5] was 25 µg/mL (≈ 177 µM); in series [6], 25 µg/mL (≈ 177 µM); against Escherichia coli [7], 50 µg/mL (≈ 354 µM); against Pseudomonas aeruginosa [8] it was 50 µg/mL (≈ 354 µM).

As for `Cc1nnc(S)n(N)c1=O`, the zone of inhibition at 100 µg/mL in the series on Staphylococcus aureus [1] was 13 mm; in [2], 14 mm; in the series with Escherichia coli [3], 14 mm; with Pseudomonas aeruginosa [4], 15 mm. The MIC in the series with Staphylococcus aureus [5] is 50 µg/mL (≈ 316 µM); in series [6], 50 µg/mL (≈ 316 µM); in the series on Escherichia coli [7], 50 µg/mL (≈ 316 µM); with Pseudomonas aeruginosa [8], 25 µg/mL (≈ 158 µM).

On to `Cc1nnc2n(c1=O)NP(=O)(c1ccccc1)S2` (stereo not drawn), for which the zone of inhibition at 100 µg/mL turned out to be 20 mm in the series with Staphylococcus aureus [1], 17 mm in [2], 21 mm with Escherichia coli [3] and 23 mm in the series with Pseudomonas aeruginosa [4]. The MIC in the series with Staphylococcus aureus [5] turned out to be 25 µg/mL (≈ 89.2 µM); in series [6] it was 25 µg/mL (≈ 89.2 µM); against Escherichia coli [7] it was 12.5 µg/mL (≈ 44.6 µM); against Pseudomonas aeruginosa [8], 12.5 µg/mL (≈ 44.6 µM). The LC50 at 24 h in [14] turned out to be 7.85 µg/mL (≈ 28 µM).

As for `CCOP1(=O)Sc2nnc(C)c(=O)n2NC1c1ccc(Cl)cc1` (stereo not drawn), the zone of inhibition at 100 µg/mL in the series with Staphylococcus aureus [1] is 27 mm; in [2] it was 23 mm; with Escherichia coli [3] it was 15 mm; in the series with Pseudomonas aeruginosa [4], 20 mm. Also, the MIC against Staphylococcus aureus [5] was 6.25 µg/mL (≈ 16.8 µM); in series [6], 6.25 µg/mL (≈ 16.8 µM); in the series with Escherichia coli [7], 50 µg/mL (≈ 134 µM); against Pseudomonas aeruginosa [8], 25 µg/mL (≈ 67.1 µM). In addition, the LC50 at 24 h in series [14] is 13.8 µg/mL (≈ 37.1 µM).

Regarding `Cc1nnc2n(c1=O)N=C(c1ccccc1)CP(c1ccccc1)(c1ccccc1)(c1ccccc1)S2`, the zone of inhibition at 100 µg/mL was determined as 21 mm in the series with Staphylococcus aureus [1], 19 mm in [2], 16 mm in the series with Escherichia coli [3] and 19 mm in the series on Pseudomonas aeruginosa [4]. The MIC with Staphylococcus aureus [5] was 25 µg/mL (≈ 48 µM); in series [6], 12.5 µg/mL (≈ 24 µM); against Escherichia coli [7] it was 50 µg/mL (≈ 96 µM); against Pseudomonas aeruginosa [8], 50 µg/mL (≈ 96 µM).

For the molecule `CC1=Nn2c(nnc(C)c2=O)SP1(c1ccccc1)(c1ccccc1)c1ccccc1`, the zone of inhibition at 100 µg/mL in the series with Staphylococcus aureus [1] is 20 mm; in series [2], 19 mm; in the series on Escherichia coli [3], 19 mm; with Pseudomonas aeruginosa [4], 22 mm. The MIC in the series on Staphylococcus aureus [5] was determined as 25 µg/mL (≈ 56.2 µM); in series [6], 25 µg/mL (≈ 56.2 µM); against Escherichia coli [7], 12.5 µg/mL (≈ 28.1 µM); against Pseudomonas aeruginosa [8], 12.5 µg/mL (≈ 28.1 µM).
